Measurements from ChEMBL document CHEMBL4346701, “Synthesis and biological evaluation of tryptophan-derived rhodanine derivatives as PTP1B inhibitors and anti-bacterial agents” (Eur J Med Chem, 2019).
Converted amounts (≈) assume the structure as drawn.

Tests used:
[1] = molecular target: T1, M-phase inducer phosphatase 2 (Homo sapiens, UniProt P30305); assay: Inhibition of human recombinant GST-tagged CDC25B expressed in Escherichia coli BL21 (DE3) using pNPP as substrate measured for 2 mins by colorimetric analysis
T1 sequence (P30305 whole entry): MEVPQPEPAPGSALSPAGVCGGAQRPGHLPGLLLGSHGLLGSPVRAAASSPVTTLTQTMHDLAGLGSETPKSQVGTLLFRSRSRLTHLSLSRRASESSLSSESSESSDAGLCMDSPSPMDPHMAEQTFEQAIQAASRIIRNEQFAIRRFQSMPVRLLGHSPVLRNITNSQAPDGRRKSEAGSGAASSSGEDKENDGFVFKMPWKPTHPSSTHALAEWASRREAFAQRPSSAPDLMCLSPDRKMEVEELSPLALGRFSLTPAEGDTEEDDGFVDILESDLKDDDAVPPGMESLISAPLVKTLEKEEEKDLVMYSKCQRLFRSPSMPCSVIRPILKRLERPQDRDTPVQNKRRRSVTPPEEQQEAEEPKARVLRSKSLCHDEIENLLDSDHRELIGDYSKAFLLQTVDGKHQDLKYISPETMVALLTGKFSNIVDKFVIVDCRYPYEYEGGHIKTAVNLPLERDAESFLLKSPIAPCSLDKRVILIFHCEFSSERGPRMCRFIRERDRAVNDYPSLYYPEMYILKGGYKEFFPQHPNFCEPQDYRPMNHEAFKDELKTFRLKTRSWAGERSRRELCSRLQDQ
Summary of the method: (§1)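 pNPP hydrolysis assay. IC50 was derived by regression analysis and given as mean ± SD of three replications.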

Staphylococcus aureus [2] = assay: Antibacterial activity against Staphylococcus aureus RN4220 assessed as reduction in bacterial cell growth incubated for 24 hrs by ELISA; format: functional; settings: RN4220, 24 h
Summary of the method: (§2)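 MICs determined by serial dilution in 96-well microtiter plates. The strain panel included Gram-positive S. aureus strains and multidrug-resistant clinical isolates. Gatifloxacin, moxifloxacin, norfloxacin and oxacillin served as antibacterial positive controls.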

Staphylococcus aureus [3] = assay: Antibacterial activity against Staphylococcus aureus KCTC209 assessed as reduction in bacterial cell growth incubated for 24 hrs by ELISA; format: functional; settings: KCTC209, 24 h; summary of the method: as §2
Staphylococcus aureus [4] = assay: Antibacterial activity against Methicillin-resistant Staphylococcus aureus CCARM 3167 assessed as reduction in bacterial cell growth incubated for 24 hrs by ELISA; format: functional; settings: CCARM 3167, 24 h; summary of the method: as §2
Homo sapiens [5] = organism: Homo sapiens; assay: Selectivity ratio of IC50 for human recombinant GST-tagged SHP2 to IC50 for human recombinant GST-tagged PTP1B
[6] = molecular target: Tyrosine-protein phosphatase non-receptor type 6 (Homo sapiens, UniProt P29350); assay: Inhibition of human recombinant GST-tagged SHP1 (catalytic domain 244 to 570 residues) expressed in Escherichia coli BL21 (DE3) using pNPP as substrate measured for 2 mins by colorimetric analysis; summary of the method: as §1
Staphylococcus aureus [7] = assay: Antibacterial activity against Quinolone-resistant Staphylococcus aureus CCARM 3505 assessed as reduction in bacterial cell growth incubated for 24 hrs by ELISA; format: functional; settings: CCARM 3505, 24 h; summary of the method: as §2
[8] = molecular target: T2, Tyrosine-protein phosphatase non-receptor type 11 (Homo sapiens, UniProt Q06124); assay: Inhibition of human recombinant GST-tagged SHP2 (catalytic domain […] residues) expressed in Escherichia coli BL21 (DE3) using pNPP as substrate measured for 2 mins by colorimetric analysis; summary of the method: as §1
T2 sequence (Q06124 whole entry): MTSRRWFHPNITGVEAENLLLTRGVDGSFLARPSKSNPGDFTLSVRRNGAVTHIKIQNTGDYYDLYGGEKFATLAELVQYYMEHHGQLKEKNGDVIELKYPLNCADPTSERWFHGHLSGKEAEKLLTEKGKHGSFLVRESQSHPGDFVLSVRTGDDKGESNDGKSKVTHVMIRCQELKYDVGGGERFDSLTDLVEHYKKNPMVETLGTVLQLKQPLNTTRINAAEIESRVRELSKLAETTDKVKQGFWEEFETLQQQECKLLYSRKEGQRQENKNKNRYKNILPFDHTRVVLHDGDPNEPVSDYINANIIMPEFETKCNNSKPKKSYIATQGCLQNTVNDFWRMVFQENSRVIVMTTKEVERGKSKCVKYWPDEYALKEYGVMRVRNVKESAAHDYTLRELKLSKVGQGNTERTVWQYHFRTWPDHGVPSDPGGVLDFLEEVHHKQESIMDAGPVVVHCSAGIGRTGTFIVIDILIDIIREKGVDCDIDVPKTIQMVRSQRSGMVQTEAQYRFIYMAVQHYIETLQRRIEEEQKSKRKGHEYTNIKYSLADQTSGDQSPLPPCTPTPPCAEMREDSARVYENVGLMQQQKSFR

Staphylococcus aureus [9] = assay: Antibacterial activity against Methicillin-resistant Staphylococcus aureus CCARM 3506 assessed as reduction in bacterial cell growth incubated for 24 hrs by ELISA; format: functional; settings: CCARM 3506, 24 h; summary of the method: as §2
Homo sapiens [10] = organism: Homo sapiens; assay: Selectivity ratio of IC50 for human recombinant GST-tagged SHP1 to IC50 for human recombinant GST-tagged PTP1B
[11] = molecular target: T3, Tyrosine-protein phosphatase non-receptor type 2 (Homo sapiens, UniProt P17706); assay: Inhibition of human recombinant GST-tagged TCPTP (catalytic domain […] residues) expressed in Escherichia coli BL21 (DE3) using pNPP as substrate measured for 2 mins by colorimetric analysis
T3 sequence (P17706 whole entry): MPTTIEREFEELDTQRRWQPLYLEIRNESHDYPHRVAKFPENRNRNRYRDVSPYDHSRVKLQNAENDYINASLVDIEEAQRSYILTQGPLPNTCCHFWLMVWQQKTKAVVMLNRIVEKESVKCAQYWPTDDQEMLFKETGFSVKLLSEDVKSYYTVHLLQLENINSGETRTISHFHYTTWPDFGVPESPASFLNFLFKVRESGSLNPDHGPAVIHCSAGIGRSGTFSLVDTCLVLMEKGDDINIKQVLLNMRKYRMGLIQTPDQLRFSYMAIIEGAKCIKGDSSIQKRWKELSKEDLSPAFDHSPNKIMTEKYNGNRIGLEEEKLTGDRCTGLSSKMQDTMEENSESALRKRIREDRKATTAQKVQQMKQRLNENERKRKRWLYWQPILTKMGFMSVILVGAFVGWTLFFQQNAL

Homo sapiens [12] = organism: Homo sapiens; assay: Selectivity ratio of IC50 for human recombinant GST-tagged TCPTP to IC50 for human recombinant GST-tagged PTP1B
Pseudomonas aeruginosa = assay: Antibacterial activity against Pseudomonas aeruginosa 2742 assessed as reduction in bacterial cell growth incubated for 24 hrs by ELISA; format: functional; settings: Pseudomonas aeruginosa, 2742, 24 h
Summary of the method: (§3)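 MIC determined by serial dilution in 96-well microtiter plates. Strains used were E. coli 1924 and P. aeruginosa 2742 (Gram-negative), S. mutans 3289 (Gram-positive) and the fungus C. albicans 7535. Gatifloxacin, moxifloxacin, norfloxacin and oxacillin served as antibacterial reference agents, and fluconazole as the antifungal reference.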

Streptococcus mutans = assay: Antibacterial activity against Streptococcus mutans KCTC3289 assessed as reduction in bacterial cell growth incubated for 24 hrs by ELISA; format: functional; settings: KCTC3289, 24 h; summary of the method: as §3
Staphylococcus aureus [13] = assay: Antibacterial activity against Staphylococcus aureus KCTC503 assessed as reduction in bacterial cell growth incubated for 24 hrs by ELISA; format: functional; settings: KCTC503, 24 h; summary of the method: as §2

Sequence of Tyrosine-protein phosphatase non-receptor type 6 (P29350 whole entry, the tested form may be a part): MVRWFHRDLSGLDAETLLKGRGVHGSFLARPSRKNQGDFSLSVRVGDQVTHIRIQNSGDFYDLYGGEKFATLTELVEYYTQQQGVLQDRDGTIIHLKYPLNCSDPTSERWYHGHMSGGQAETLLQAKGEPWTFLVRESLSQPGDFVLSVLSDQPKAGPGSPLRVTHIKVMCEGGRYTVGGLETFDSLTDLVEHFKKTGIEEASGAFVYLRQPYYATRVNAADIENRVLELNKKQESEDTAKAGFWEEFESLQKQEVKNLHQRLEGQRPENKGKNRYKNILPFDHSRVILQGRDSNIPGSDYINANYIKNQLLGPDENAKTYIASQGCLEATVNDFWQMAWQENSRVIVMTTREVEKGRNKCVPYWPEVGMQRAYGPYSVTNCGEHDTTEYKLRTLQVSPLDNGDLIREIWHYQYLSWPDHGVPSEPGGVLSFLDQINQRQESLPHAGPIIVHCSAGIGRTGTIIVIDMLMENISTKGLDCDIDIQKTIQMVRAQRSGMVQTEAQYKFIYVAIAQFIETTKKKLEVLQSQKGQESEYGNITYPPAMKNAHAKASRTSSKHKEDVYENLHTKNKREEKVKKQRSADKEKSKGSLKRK

SMILES | IC50 [1] [nM] | MIC (Staphylococcus aureus [2]) [µg/mL] | MIC (Staphylococcus aureus [3]) [µg/mL] | MIC (Staphylococcus aureus [4]) [µg/mL] | Ratio IC50 (Homo sapiens [5]) | IC50 [6] [nM] | MIC (Staphylococcus aureus [7]) [µg/mL] | IC50 [8] [nM] | MIC (Staphylococcus aureus [9]) [µg/mL] | Ratio IC50 (Homo sapiens [10]) | IC50 [11] [nM] | Ratio IC50 (Homo sapiens [12]) | MIC (Pseudomonas aeruginosa) [µg/mL] | MIC (Streptococcus mutans) [µg/mL] | MIC (Staphylococcus aureus [13]) [µg/mL]
O=C(O)C(Cc1c[nH]c2ccccc12)N1C(=O)/C(=C/c2ccc3cc(OCc4ccc(Cl)cc4Cl)ccc3c2)SC1=S (stereo not given) | 490 | 2 (≈ 3.16 µM) | 4 (≈ 6.31 µM) | 4 (≈ 6.31 µM) | 9 to 10 | 2950 | 4 (≈ 6.31 µM) | 6930 | 8 (≈ 12.6 µM) | 3 to 6 | 1830 | 2 to 3 | > 64 | 4 (≈ 6.31 µM) | 4 (≈ 6.31 µM)
Cc1ccc(COc2ccc3cc(/C=C4\SC(=S)N(C(Cc5c[nH]c6ccccc56)C(=O)O)C4=O)ccc3c2)cc1 (stereo not given) | 830 | 2 (≈ 3.46 µM) | 2 (≈ 3.46 µM) | 2 (≈ 3.46 µM) | 9 to 10 | 3990 | 2 (≈ 3.46 µM) | 5810 | 8 (≈ 13.8 µM) | 3 to 6 | 1690 | 2 to 3 | > 64 | 2 (≈ 3.46 µM) | 2 (≈ 3.46 µM)
O=C(O)C(Cc1c[nH]c2ccccc12)N1C(=O)/C(=C/c2ccc3cc(OCc4ccc(Br)cc4)ccc3c2)SC1=S (stereo not given) | 320 | 2 (≈ 3.11 µM) | 2 (≈ 3.11 µM) | 4 (≈ 6.22 µM) | 9 to 10 | 1110 | 4 (≈ 6.22 µM) | 3800 | 4 (≈ 6.22 µM) | 3 to 6 | 780 | 2 to 3 | > 64 | 8 (≈ 12.4 µM) | 4 (≈ 6.22 µM)
